The test system of test [1] is SMMC-7721. Briefly: Cytotoxicity against human SMMC7721 cells after 48 hrs by MTS assay. It counts as functional, cell-based. To be noted: SMMC-7721, 48 h. In short, it runs like this: (§1)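 Cells were kept in RPMI-1640 or DMEM with 10% FBS at 37 °C under 5% CO2 and seeded at 1 × 10^5 cells/mL, with adherent cells allowed 12 h to attach. Compounds were tested at 0.064, 0.32, 1.6, 8 and 40 μM, in triplicate, for 48 h at 37 °C. Cisplatin and paclitaxel were the positive controls. MTS was then added for 4 h and absorbance read at […]. IC50 was calculated by the Reed and Muench method.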
On the technique in general: Tetrazolium dyes change colour on reduction, which living cells bring about.

Test [2] deals with MCF7. Briefly: Cytotoxicity against human MCF7 cells after 48 hrs by MTS assay. To be noted: MCF7, 48 h. Format: functional, cell-based. The gist of the method: as §1
Test [3] deals with A549. Put plainly: Cytotoxicity against human A549 cells after 48 hrs by MTS assay. Format: functional, cell-based. To be noted: A549, 48 h. In short, it runs like this: as §1
Test [4] can be described thus: Cytotoxicity against human BEAS2B cells after 48 hrs by MTS assay. It counts as cell-based. To be noted: BEAS-2B.
Test [5] relates to SW480. Put plainly: Cytotoxicity against human SW480 cells after 48 hrs by MTS assay. To be noted: SW480, 48 h. Format: functional, cell-based. In short, it runs like this:
as §1

Test [6] relates to HL-60. Briefly: Cytotoxicity against human HL60 cells after 48 hrs by MTS assay. To be noted: HL-60, 48 h. It counts as functional, cell-based. The gist of the method: as §1

Molecules are shown by their SMILES.

The IC50 is the midpoint of a concentration-inhibition curve. Lower therefore signals higher potency. As for `C=C1C(=O)[C@@]23[C@H](O)C[C@@H]4C(C)(C)[C@@H](OC(C)=O)CC[C@@]4(C)[C@@H]2[C@H](O)C[C@@H]1[C@H]3O`, the concentration for half-maximal inhibition (IC50) in test [1] was 1100 nM; in test [2], 3400 nM; in test [3], 3500 nM; in test [4], 2800 nM; in test [5], 1400 nM; in test [6], 2500 nM.

`C=C1C(=O)[C@@]23[C@H](O)C[C@@H]4C(C)(C)[C@@H](OC(C)=O)CC[C@@]4(C)[C@@H]2[C@@H](O)C[C@@H]1[C@H]3O`: the IC50 in test [1] was 3800 nM; in test [2] it was more than 10000 nM; in test [3] it was more than 10000 nM; in test [4], more than 10000 nM; in test [5], 5500 nM; in test [6], 9700 nM.

As to `C=C1C(=O)[C@@]23[C@H](O)C[C@@H]4C(C)(C)[C@@H](OC(C)=O)CC[C@@]4(C)[C@@H]2C(=O)C[C@@H]1[C@H]3O`, the IC50 worked out at 3000 nM in test [1]; 2500 nM in test [2]; 2700 nM in test [3]; 2000 nM in test [4]; 1600 nM in test [5]; 2800 nM in test [6].

Take `C=C1C(=O)[C@@]23[C@H](O)C[C@@H]4C(C)(C)C(=O)CC[C@@]4(C)[C@@H]2[C@H](O)C[C@@H]1[C@H]3O`: the IC50 in test [1] was more than 10000 nM; in test [2] it was more than 10000 nM; in test [3] it was more than 10000 nM; in test [4], more than 10000 nM; in test [5], 8100 nM; in test [6] it was more than 10000 nM.

Consider `C=C1C(=O)[C@@]23[C@H](O)C[C@@H]4C(C)(C)[C@@H](O)CC[C@@]4(C)[C@@H]2C(=O)C[C@@H]1[C@H]3O`, for which the IC50 in test [1] was more than 10000 nM; in test [2] it was more than 10000 nM; in test [3] it was more than 10000 nM; in test [4] it was more than 10000 nM; in test [5] it was 7600 nM; in test [6], more than 10000 nM.

In the case of `C=C1C(=O)[C@@]23[C@H](O)C[C@@H]4C(C)(C)C(=O)CC[C@@]4(C)[C@@H]2C(=O)C[C@@H]1[C@H]3O`, the IC50 in test [1] came out at 4900 nM; in test [2], 3100 nM; in test [3], 6400 nM; in test [4] it was 3100 nM; in test [5] it was 2200 nM; in test [6], 3300 nM.

Turning to `C=C1C(=O)[C@@]23[C@H](O)C[C@@H]4C(C)(C)[C@@H](OC(C)=O)CC[C@@]4(C)[C@@H]2C=C[C@@H]1[C@H]3O`, the IC50 was determined as 2800 nM in test [1]; 1700 nM in test [2]; 3100 nM in test [3]; 880 nM in test [4]; 2800 nM in test [5]; 2100 nM in test [6].

For `C=C1C(=O)[C@@]23[C@H](O)C[C@@H]4C(C)(C)[C@@H](OC(C)=O)CC[C@@]4(C)[C@@H]2[C@@H]2O[C@@H]2[C@@H]1[C@H]3O`, the IC50 was 1300 nM in test [1]; 3000 nM in test [2]; 1100 nM in test [3]; 730 nM in test [4]; 1800 nM in test [5]; 650 nM in test [6].

Turning to `C=C1C(=O)[C@@]23[C@H](O)C[C@@H]4[C@@](C)(COC(C)=O)CCC[C@@]4(C)[C@@H]2C(=O)C[C@@H]1[C@H]3O`, the IC50 was found to be 960 nM in test [1]; 1800 nM in test [2]; 940 nM in test [3]; 870 nM in test [4]; 1700 nM in test [5]; 710 nM in test [6].

Take `COC[C@H]1C(=O)[C@@]23[C@H](O)C[C@@H]4C(C)(C)[C@@H](OC(C)=O)CC[C@@]4(C)[C@@H]2C(=O)C[C@@H]1[C@H]3O`: the IC50 in test [1] was 4000 nM; in test [2], 2500 nM; in test [3], 2900 nM; in test [4], 2500 nM; in test [5], 2000 nM; in test [6], 3700 nM.

As to `CCOC[C@@H]1C(=O)[C@@]23[C@H](O)C[C@@H]4C(C)(C)[C@@H](OC(C)=O)CC[C@@]4(C)[C@@H]2C(=O)C[C@@H]1[C@H]3O`, the IC50 in test [1], in test [2], in test [3], in test [4], in test [5] and in test [6] was more than 10000 nM each time.

`CCOC[C@H]1C(=O)[C@@]23[C@H](O)C[C@@H]4C(C)(C)[C@@H](OC(C)=O)CC[C@@]4(C)[C@@H]2C(=O)C[C@@H]1[C@H]3O`: the IC50 was determined as 3500 nM in test [1]; 3100 nM in test [2]; 3500 nM in test [3]; 2800 nM in test [4]; 3000 nM in test [5]; 3300 nM in test [6].

Regarding `COC[C@@H]1C(=O)[C@@]23[C@H](O)C[C@@H]4C(C)(C)C(=O)CC[C@@]4(C)[C@@H]2C(=O)C[C@@H]1[C@H]3O`, the half-maximal inhibitory concentration (IC50) in test [1], in test [2], in test [3], in test [4], in test [5] and in test [6] was more than 10000 nM throughout.

On to `COC[C@@H]1C(=O)[C@@]23[C@H](O)C[C@@H]4[C@@](C)(COC(C)=O)CCC[C@@]4(C)[C@@H]2C(=O)C[C@@H]1[C@H]3O`, for which the IC50 in test [1] is more than 10000 nM; in test [2] it was more than 10000 nM; in test [3] it was more than 10000 nM; in test [4] it was more than 10000 nM; in test [5] it was 6700 nM; in test [6] it was more than 10000 nM.

For `COC[C@H]1C(=O)[C@@]23[C@H](O)C[C@@H]4[C@@](C)(COC(C)=O)CCC[C@@]4(C)[C@@H]2C(=O)C[C@@H]1[C@H]3O`, the IC50 is 3500 nM in test [1]; 2000 nM in test [2]; 3000 nM in test [3]; 3000 nM in test [4]; 2600 nM in test [5]; 2800 nM in test [6].

In the case of `CC(=O)O[C@H]1C(=O)[C@@]2(C)[C@H]([C@H](OC(=O)c3ccccc3)[C@]3(O)C[C@H](OC(=O)[C@H](O)[C@@H](NC(=O)c4ccccc4)c4ccccc4)C(C)=C1C3(C)C)[C@]1(OC(C)=O)CO[C@@H]1C[C@@H]2O` [PACLITAXEL], the concentration for half-maximal inhibition (IC50) in test [1] was less than 8 nM; in test [2], less than 8 nM; in test [3] it was less than 8 nM; in test [4], 580 nM; in test [5], less than 8 nM; in test [6] it was less than 8 nM.
